Screens as filed in PubChem BioAssay.
Cneo AK release: causes C. neoformans cell lysis; adenylate kinase release luminescence, 4 h; normalised: neutral wells 0, clomiphene wells 100; lysis activity, % at 15 µM; 360,000 compounds, 0.2% hits; AID 651654;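 active means mean lysis activity across replicates of at least 80%, whatever share of replicates individually reach that level; inactive means mean lysis activity below 80%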
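read-out = cell lysis signal | test system = log-phase Cryptococcus neoformans yeast cells | input = cells at 5 × 10^6 per mL | medium = fresh YPD growth medium | signal = luminescent adenylate kinase detection reagent | timing = 4 h at 37 °C static, read 1 h later | dosing = single dose | controls = Clomiphene as positive lysis control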
rRNA inh HTS: inhibitors of bacterial rRNA selective over humanized ribosomes; E. coli WT GFP vs humanized-ribosome RFP mutants, fluorescence, 24 h; active compounds read low; DMSO median 0, no signal -100; GFP signal change (wild-type ribosome), % (test concentration not listed); 350,000 compounds, 1.6% hits; AID 720706;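 active means significant combined selectivity score with lowered wild-type GFP, culture density cut under 30%, mutant RFP and density less affected; inactive means any of these conditions unmet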
CFTR F508del cor: correctors of CFTR F508del function in bronchial epithelial cells. activity (quench increase), % at 7.58 µM. CFBE cells, YFP halide quenching; stimulated with forskolin plus potentiator P3; % fluorescence drop versus neutral controls. 350,000 compounds, 0.36% hits;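 active means mean added fluorescence quench of at least 8% versus neutral control, with both replicates also reaching 8%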;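 further: cells transiently co-express mutant CFTR-F508del with the halide-sensitive YFP; corrector assay measuring rescue of mutant channel to the surface after 24 h compound exposure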
GSIS activator: GLuc luminescence reporter in INS-1E cells, primary screen for activators of glucose-dependent secretion of insulin; INS-1E GLuc reporter insulin secretion, 2-3 h; activation, % at 16.6 µM; 370,000 compounds, 0.61% hits;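 active means lowest replicate activation of at least 40%, so every replicate reaches that level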
miR122 inh: miR-122 inhibition in Huh7 cells. Huh7 miR-122 Renilla luciferase sensor, 48 h; neutral wells = 0, positive control = 100. activation (reporter increase), % at 12.5 µM. 340,000 compounds, 0.3% hits. AID 602342;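 active means mean replicate activation score at least 90 and every replicate individually at or above 90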;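 further: higher luciferase means less miR-122 activity so hits act as miR-122 inhibitors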
HIV Env fusion: inhibitors of HIV Env-mediated cell fusion; 360,000 compounds, 1.1% hits; inhibition, % at 12.3 µM; AID 651610; HeLa-JRFL Env/CEM21 cell fusion, luciferase;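 active means mean replicate inhibition score of at least 50 and every replicate individually at or above 50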
Each line names hits and unclear results; the compound was inactive in the other large screens; ! = not active in a repeat; [ ] = dose if it differs, or a comment. In the library only some 3.1% were active in any assay of this set; here they are far more common.

NC[C@H]1O[C@@H](n2ccc(N)nc2=O)[C@H](O)[C@@H]1O	none
c1cc2cc(CNc3nc(NCC4CC4)nc4ccsc34)ccc2o1	HIV Env fusion 80 (no result: GSIS activator)
CC(=O)C1=C(C)NC(=S)NC1c1ccccc1 (centres undefined)	HIV Env fusion 73.9 (no result: Cneo AK release, miR122 inh)
Cc1ccc(S(=O)(=O)N(C)C[C@H]2Oc3ccc(NC(=O)Nc4ccc(C(F)(F)F)cc4)cc3CC(=O)N([C@@H](C)CO)C[C@H]2C)cc1	HIV Env fusion 94[16.7 µM]
CCOC(=O)CNC(=S)N(Cc1ccccc1)Cc1ccccc1F	rRNA inh HTS -34 (no result: Cneo AK release, miR122 inh)
COc1ccc2c(c1)C(SCC(=O)NCCc1ccc(Cl)cc1)CC(C)(C)O2 (centres undefined)	HIV Env fusion 62.6
Cc1cccn2c(=O)nc(SCC(=O)Nc3cccc4ccccc34)nc12	HIV Env fusion 88 (no result: Cneo AK release, miR122 inh)
Cc1ccccc1NC(=O)/C(C#N)=C\c1cc(C)n(-c2ccc(C(=O)O)cc2)c1C	rRNA inh HTS -23 (no result: Cneo AK release)
COc1ccc(CNC(=O)CN(Cc2ccccc2)S(=O)(=O)c2ccc(Cl)cc2)cc1	none (no result: rRNA inh HTS, CFTR F508del cor, GSIS activator)
Cc1ccc(C)c(S(=O)(=O)Nc2ccc(O)cc2)c1	none (no result: rRNA inh HTS, CFTR F508del cor, GSIS activator)
Cc1nc(-c2ccccn2)nc(SCC(=O)N2CCOCC2)c1Cl	none (no result: rRNA inh HTS, GSIS activator)
C[C@H]1CN([C@@H](C)CO)C(=O)c2cc(NC(=O)NC3CCCCC3)ccc2O[C@@H]1CN(C)C(=O)Nc1ccc(C(F)(F)F)cc1	none
Cc1cc(C)c2c(C)nn(C3CCCCC3)c2n1	GSIS activator 71 (no result: Cneo AK release, rRNA inh HTS, CFTR F508del cor, HIV Env fusion)
C=CCN1C(=O)[C@]2(O[C@H](CCn3cc(CCO)nn3)[C@@H]([Si](C)(C)c3ccc(OC)cc3)[C@@H]2C)c2cc(N3C(=O)c4cccc5cccc3c45)ccc21	HIV Env fusion 70[16.7 µM] (no result: rRNA inh HTS, GSIS activator, miR122 inh)
C[C@@H]1CN([C@@H](C)CO)C(=O)c2cc(NC(=O)Cc3ccccc3)ccc2O[C@@H](C)CCCCO[C@H]1CN(C)Cc1ccc(C(F)(F)F)cc1	HIV Env fusion 64[16.7 µM]
COc1ccc(Nc2ccc(C(F)(F)F)cc2[N+](=O)[O-])cn1	HIV Env fusion 59.3 (no result: miR122 inh)
COc1ccccc1N(CC(=O)Nc1cccc(C(F)(F)F)c1)S(C)(=O)=O	none (no result: CFTR F508del cor)
COC1C(CO)OC(n2c3c(Cl)cccc3c3c4c(c5c6cccc(Cl)c6[nH]c5c32)C(=O)NC4=O)C(O)C1O (centres undefined)	CFTR F508del cor 9.8 (no result: Cneo AK release)
Cc1ccc(CC2S/C(=N/c3ccccn3)NC2=O)cc1 (centres undefined)	GSIS activator 58 (no result: rRNA inh HTS, CFTR F508del cor, HIV Env fusion)
O=C(NCc1ccccc1)[C@H]1[C@H](CO)[C@H]2Cn3c(cccc3=O)[C@@H]1N2C(=O)CC1CC1	none (no result: HIV Env fusion)
CC(C)NC(=O)N(C)C[C@H]1Oc2ccc(N(C)C)cc2C(=O)N(C)C[C@@H]1C	none (no result: Cneo AK release, CFTR F508del cor, miR122 inh, HIV Env fusion)
Nc1nc(-c2ccc(Oc3ccccc3)cc2)cs1	none (no result: miR122 inh)
COc1ccc([Si](C)(C)[C@H]2[C@H](CCO)O[C@@]3(C(=O)N4c5c(cc(OC)cc53)C(C)=CC4(C)C)[C@@H]2C)cc1	none (no result: rRNA inh HTS, GSIS activator, miR122 inh)
CN1C(=O)c2cc(NC(=O)Cc3cccs3)ccc2OC[C@H]2O[C@H](CC(=O)NCC3CC3)CC[C@H]21	none
Nc1nc(-c2ccc(-c3ccccc3)cc2)cs1	rRNA inh HTS -25 (no result: Cneo AK release)
C[C@H](CO)N1C[C@H](C)[C@H](CN(C)Cc2ccccc2)Oc2ccc(NC(=O)CCCN(C)C)cc2C1=O	none
COc1cc(NC(=O)c2csc(N)n2)cc(C(=O)Nc2cccc(C(F)(F)F)c2)c1	CFTR F508del cor 8.0!
CNC[C@H]1OCCCC[C@@H](C)Oc2ccc(NC(=O)c3ccncc3)cc2C(=O)N([C@@H](C)CO)C[C@H]1C	none
Cc1cc(C)n(-c2nc(NCCN(C)C)c3c4c(sc3n2)CCCC4)n1	GSIS activator 52.9 (no result: Cneo AK release, miR122 inh)
O=C(C[C@@H]1CC[C@H](NC(=O)Nc2ccccc2)[C@@H](CO)O1)NCc1cccc(F)c1	none (no result: miR122 inh)
CN(C)CCn1c(=O)n(-c2ccc(F)cc2)c(=O)c2c3c(sc21)CCCCC3	HIV Env fusion inconclusive (no result: Cneo AK release, miR122 inh)
C[C@H](CO)N1C[C@H](C)[C@H](CN(C)S(=O)(=O)c2cccs2)Oc2ccc(NC(=O)C3CCCCC3)cc2CC1=O	HIV Env fusion 61[16.7 µM]
O=C(Nc1cccc(Cl)c1)Nc1nnc(-c2ccncc2)s1	HIV Env fusion 57 (no result: Cneo AK release, miR122 inh)
O=C1c2ccccc2-c2onc3ccc(N4CCCC4)c1c23	none (no result: Cneo AK release, miR122 inh)
CN1C(=O)c2cc(NC(=O)c3cccc(F)c3)ccc2OC[C@@H]2O[C@@H](CC(=O)NC3CCC3)CC[C@H]21	none
NS(=O)(=O)c1ccc(CCNc2nn3c(-c4cccc(OC(F)(F)F)c4)cnc3s2)cc1	CFTR F508del cor 13.7, GSIS activator 143.4
O=S(=O)(NCc1ccccc1)c1ccc(S(=O)(=O)N2CCCCC2)cc1	GSIS activator 49 (no result: rRNA inh HTS, CFTR F508del cor)
COc1ccccc1CNc1nc(NCc2ccc3occc3c2)c2sccc2n1	HIV Env fusion 58
Cc1ccc(S(=O)(=O)NCc2ccccc2)cc1C(=O)N1CC(C)CC(C)C1 (centres undefined)	CFTR F508del cor 8.3
CC(=O)N1[C@@H]2CN(C(=O)NC(C)C)C[C@H]1C2c1ccccc1 (some centres undefined)	none (no result: Cneo AK release, CFTR F508del cor, miR122 inh, HIV Env fusion)
Cn1cnc([N+](=O)[O-])c1S(=O)(=O)c1ccc(Cl)cc1	GSIS activator 82 (no result: Cneo AK release, miR122 inh)
COc1ccc(/C=N/NC(=O)c2ccc(COc3ccccc3Cl)o2)c(OC)c1C	GSIS activator 152 (no result: rRNA inh HTS, CFTR F508del cor)
COc1ccc(-c2nc3c(C(=O)NCCN(C)C)cccc3c3ccccc23)cc1	CFTR F508del cor 11 (no result: Cneo AK release, GSIS activator)
CCCN1[C@@H]2c3ccc(-c4ccc(OC)cc4)c(=O)n3C[C@@H]2[C@@H](CO)[C@@H]1C(=O)N(C)C	none (no result: HIV Env fusion)
COc1ccc(/C=C/C(=O)N2CCN(c3ccccn3)CC2)cc1	rRNA inh HTS -23
COc1ccccc1CNC(=O)CSc1ccc(-c2cccs2)nn1	rRNA inh HTS -25 (no result: Cneo AK release, miR122 inh)
COCCOC(=O)N1C(=O)[C@@]2(c3ccccc31)[C@H](C(=O)N1CCc3cc(OC)c(OC)cc3C1)[C@H]1C(=O)O[C@H](c3ccccc3)[C@H](c3ccccc3)N1[C@@H]2c1ccc(O)cc1	none (no result: rRNA inh HTS, GSIS activator, miR122 inh)
S=c1[nH]cnc2scc(-c3ccccc3)c12	rRNA inh HTS -29.2 (no result: CFTR F508del cor)
CCN1C(=O)C(CC(=O)Nc2ccc(OC)cc2)N(CCCN2CCN(c3ccc(OC)cc3)CC2)C1=S (centres undefined)	rRNA inh HTS -20
CC(C)c1ccc(NS(=O)(=O)c2ccc(-n3cccn3)cc2)cc1	none
O=C(COC(=O)c1cccc(O)c1)Nc1ccc(OC(F)F)cc1	rRNA inh HTS -25.1 (no result: Cneo AK release, miR122 inh)
Cc1ccc(Nc2ncnc3sccc23)c(C)c1	GSIS activator 42 (no result: miR122 inh)
